Laboratory results: ChEMBL document CHEMBL1156690, “Synthesis, anti-HIV-1 integrase, and cytotoxic activities of 4-chloro-N-(4-oxopyrimidin-2-yl)-2-mercaptobenzenesulfonamide derivatives” (Eur J Med Chem, 2008)

Legend:
[1] = biological target: T1, Human immunodeficiency virus type 1 integrase (Human immunodeficiency virus 1, UniProt Q7ZJM1); experiment: Inhibition of HIV1 integrase 3' processing activity
Summary of the method: (§1)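 HIV-1 integrase (200 nM final) preincubated 30 min at 30 °C with inhibitor in buffer (pH 7.2 MOPS, NaCl, HEPES, EDTA, DTT, 10% glycerol, 7.5 mM MnCl₂, 0.1 mg/ml BSA, 2-mercaptoethanol, 10% DMSO). 20 nM 5'-³²P-labeled linear oligonucleotide substrate then added for 1 h. Quenched with formamide loading dye; products resolved on denaturing 20% polyacrylamide/urea gel. IC₅₀ reported for each step.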

[2] = biological target: T1, Human immunodeficiency virus type 1 integrase; experiment: Inhibition of HIV1 integrase strand transfer activity; summary of the method: as §1
[3] = system: SNB-75; experiment: Growth inhibition of human SNB75 cells; format: functional
Summary of the method: (§2)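 Run by the US National Cancer Institute in vitro screen against a panel of 53–57 human tumor cell lines. GI₅₀ is defined as the molar concentration inhibiting 50% net cell growth. TGI is the concentration giving total growth inhibition.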

[4] = system: SF-268; experiment: (§3) Growth inhibition of human SF268 cells; format: functional; summary of the method: as §2
[5] = system: UACC-62; experiment: Growth inhibition of human UACC62 cells; format: functional; summary of the method: as §2
[6] = system: NCI-H522; experiment: Growth inhibition of human NCI-H522 cells; format: functional; summary of the method: as §2
[7] = system: EKVX; experiment: Growth inhibition of human EKVX cells; format: functional; summary of the method: as §2
[8] = system: SNB-19; experiment: Growth inhibition of human SNB19 cells; format: functional; summary of the method: as §2
[9] = system: SF-268; experiment: as §3; format: functional; summary of the method: as §2; remark: listed apart in the source
[10] = system: T47D; experiment: Growth inhibition of human T47D cells; format: functional; summary of the method: as §2
[11] = system: MOLT-4; experiment: Growth inhibition of human MOLT4 cells; format: functional; summary of the method: as §2
[12] = system: CCRF-CEM; experiment: Growth inhibition of human CCRF-CEM cells; format: functional; summary of the method: as §2
[13] = system: HCC 2998; experiment: Growth inhibition of human HCC2998 cells; format: functional; summary of the method: as §2
[14] = system: HCT-116; experiment: Growth inhibition of human HCT116 cells; format: functional; summary of the method: as §2
[15] = system: M14; experiment: Growth inhibition of human M14 cells; format: functional; summary of the method: as §2
[16] = system: HOP-62; experiment: Growth inhibition of human HOP62 cells; format: functional; summary of the method: as §2
[17] = system: SN12C; experiment: Growth inhibition of human SN12C cells; format: functional; summary of the method: as §2
[18] = system: SK-MEL-5; experiment: Growth inhibition of human SK-MEL-5 cells; format: functional; summary of the method: as §2
[19] = system: LOX IMVI; experiment: Growth inhibition of human LOX IMVI cells; format: functional; conditions: for GI50 / TGI: Homo sapiens, LOX IMVI; summary of the method: as §2
[20] = system: BT-549; experiment: Growth inhibition of human BT549 cells; format: functional; summary of the method: as §2
[21] = system: KM12; experiment: Growth inhibition of human KM12 cells; format: functional; summary of the method: as §2
[22] = system: SR; experiment: Growth inhibition of human SR cells; format: functional; summary of the method: as §2
[23] = system: Malme-3M; experiment: Growth inhibition of human MALME-3M cells; format: functional; summary of the method: as §2
[24] = system: A498; experiment: Growth inhibition of human A498 cells; format: functional; summary of the method: as §2
[25] = system: NCI-H322M; experiment: Growth inhibition of human NCI-H322M cells; format: functional; summary of the method: as §2

T1 sequence (Q7ZJM1 whole entry): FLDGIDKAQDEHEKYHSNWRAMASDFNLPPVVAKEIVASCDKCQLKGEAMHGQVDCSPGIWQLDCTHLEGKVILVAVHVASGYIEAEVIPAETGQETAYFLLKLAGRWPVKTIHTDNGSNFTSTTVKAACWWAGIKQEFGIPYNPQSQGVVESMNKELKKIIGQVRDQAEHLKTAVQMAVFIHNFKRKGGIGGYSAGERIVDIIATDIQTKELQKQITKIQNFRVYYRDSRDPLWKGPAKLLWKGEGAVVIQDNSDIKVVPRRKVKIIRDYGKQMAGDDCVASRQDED

Cc1cc(S(=O)(=O)Nc2nc3n[nH]cc3c(=O)n2N)c(S)cc1Cl
IC50 [1]: > 100 µM
IC50 [2]: > 100 µM

COc1cc2nc(NS(=O)(=O)c3cc(C)c(Cl)cc3S)n(N)c(=O)c2cc1OC
IC50 [1]: > 100 µM
IC50 [2]: > 100 µM

Cc1cc(S(=O)(=O)Nc2nc3ccccc3c(=O)n2N)c(S)cc1Cl
GI50 [3]: 13.3 µM
TGI [3]: 32.7 µM
GI50 [4]: 7.2 µM
TGI [4]: 40.1 µM
GI50 [5]: 19.7 µM
TGI [5]: 49.2 µM
GI50 [6]: 19 µM
TGI [6]: 50.8 µM
GI50 [7]: 14.8 µM
TGI [7]: 29.2 µM
GI50 [8]: 15.7 µM
TGI [8]: 47.2 µM
IC50 [1]: > 100 µM
IC50 [2]: > 100 µM

COc1ccc(NC(=O)c2cc(S(=O)(=O)Nc3nc4ccccc4c(=O)[nH]3)c(SCc3ccccc3)cc2Cl)cc1
IC50 [1]: > 100 µM
IC50 [2]: 93 µM

Cc1cc(S(=O)(=O)Nc2nc3scc(C)c3c(=O)n2N)c(S)cc1Cl
IC50 [1]: > 100 µM
IC50 [2]: 81 µM

Cc1cc(S(=O)(=O)Nc2nc3cscc3c(=O)n2N)c(S)cc1Cl
GI50 [9]: 17.7 µM
TGI [9]: 68.1 µM
GI50 [3]: 15 µM
TGI [3]: 58.5 µM
IC50 [1]: 69 µM
IC50 [2]: 43 µM

Cc1cc(S(=O)(=O)Nc2nc3cc(-c4ccc(Cl)cc4)sc3c(=O)n2Cc2ccccc2)c(S)cc1Cl
GI50 [9]: > 100 µM
GI50 [10]: > 100 µM
GI50 [3]: > 100 µM
GI50 [4]: > 100 µM
GI50 [11]: > 100 µM
GI50 [12]: > 100 µM
GI50 [5]: > 100 µM
GI50 [13]: > 100 µM
GI50 [14]: > 100 µM
GI50 [15]: > 100 µM
GI50 [6]: > 100 µM
GI50 [16]: > 100 µM
GI50 [7]: > 100 µM
GI50 [8]: > 100 µM
GI50 [17]: > 100 µM
GI50 [18]: > 100 µM
GI50 [19]: > 100 µM
GI50 [20]: > 100 µM
GI50 [21]: > 100 µM
GI50 [22]: > 100 µM
GI50 [23]: > 100 µM
GI50 [24]: > 100 µM
IC50 [1]: 6 µM
IC50 [2]: 4 µM

Cc1cc(S(=O)(=O)Nc2nc3cc(-c4ccsc4)sc3c(=O)n2Cc2ccco2)c(S)cc1Cl
GI50 [9]: > 100 µM
GI50 [10]: > 100 µM
GI50 [25]: > 100 µM
GI50 [3]: > 100 µM
GI50 [4]: > 100 µM
GI50 [11]: > 100 µM
GI50 [12]: > 100 µM
GI50 [5]: > 100 µM
GI50 [13]: > 100 µM
GI50 [14]: > 100 µM
GI50 [15]: > 100 µM
GI50 [6]: > 100 µM
GI50 [16]: > 100 µM
GI50 [7]: > 100 µM
GI50 [8]: > 100 µM
GI50 [17]: > 100 µM
GI50 [18]: > 100 µM
GI50 [19]: > 100 µM
GI50 [20]: > 100 µM
GI50 [21]: > 100 µM
GI50 [22]: > 100 µM
GI50 [23]: > 100 µM
GI50 [24]: > 100 µM
IC50 [1]: 8 µM
IC50 [2]: 6 µM

Cc1cc(S(=O)(=O)Nc2nc3ccsc3c(=O)n2Cc2ccco2)c(S)cc1Cl
GI50 [11]: 19.4 µM
TGI [11]: 84.2 µM
GI50 [22]: 9.9 µM
TGI [22]: 29.7 µM
IC50 [1]: 62 µM
IC50 [2]: 53 µM

Cc1cc(S(=O)(=O)Nc2nc3cc(C(C)(C)C)sc3c(=O)n2Cc2ccccc2)c(S)cc1Cl
IC50 [1]: 22 µM
IC50 [2]: 4 µM

Cc1cc(S(=O)(=O)Nc2nc3cc(-c4ccccc4)sc3c(=O)n2Cc2ccccc2)c(S)cc1Cl
GI50 [9]: > 100 µM
GI50 [10]: > 100 µM
GI50 [25]: > 100 µM
GI50 [3]: > 100 µM
GI50 [4]: > 100 µM
GI50 [11]: > 100 µM
GI50 [12]: > 100 µM
GI50 [5]: > 100 µM
GI50 [13]: > 100 µM
GI50 [14]: > 100 µM
GI50 [15]: > 100 µM
GI50 [6]: > 100 µM
GI50 [16]: > 100 µM
GI50 [7]: > 100 µM
GI50 [8]: > 100 µM
GI50 [17]: > 100 µM
GI50 [18]: > 100 µM
GI50 [19]: > 100 µM
GI50 [20]: > 100 µM
GI50 [21]: > 100 µM
GI50 [22]: > 100 µM
GI50 [23]: > 100 µM
GI50 [24]: > 100 µM
IC50 [1]: 9 µM
IC50 [2]: 6 µM

Cc1cc(S(=O)(=O)Nc2nc3cscc3c(=O)n2Cc2ccccc2)c(S)cc1Cl
GI50 [10]: 4.5 µM
TGI [10]: 40.8 µM
GI50 [25]: 18.2 µM
TGI [25]: 45.9 µM
GI50 [11]: 3.9 µM
TGI [11]: 32.5 µM
GI50 [12]: 14 µM
TGI [12]: 47.6 µM
GI50 [13]: 18.9 µM
TGI [13]: 68.5 µM
GI50 [16]: 16.5 µM
TGI [16]: 39.3 µM
GI50 [17]: 16.6 µM
TGI [17]: 54.5 µM
GI50 [19]: 18.2 µM
TGI [19]: 51.6 µM
GI50 [21]: 19.9 µM
TGI [21]: 74.7 µM
IC50 [1]: 80 µM
IC50 [2]: 31 µM

Cc1cc(S(=O)(=O)Nc2nc3cc(C(C)(C)C)sc3c(=O)n2N)c(S)cc1Cl
IC50 [1]: 60 µM
IC50 [2]: 35 µM

Cc1cc(S(=O)(=O)Nc2nc3cc(Cl)ccc3c(=O)[nH]2)c(SCc2ccccc2)cc1Cl
IC50 [1]: 47 µM
IC50 [2]: 33 µM

NC(=O)c1cc(S(=O)(=O)Nc2nc3ccccc3c(=O)[nH]2)c(SCc2ccccc2)cc1Cl
IC50 [1]: > 100 µM
IC50 [2]: > 100 µM

Cc1cc(S(=O)(=O)Nc2nc3ccsc3c(=O)[nH]2)c(SCc2ccccc2)cc1Cl
IC50 [1]: > 100 µM
IC50 [2]: 70 µM

Cc1cc(S(=O)(=O)Nc2nc(=O)c3ccccc3n2C)c(SCc2ccccc2)cc1Cl
IC50 [1]: > 100 µM
IC50 [2]: 90 µM

Cc1cc(S(=O)(=O)Nc2nc(N)n[nH]2)c(S)cc1Cl
IC50 [1]: 4.79 µM
IC50 [2]: 4.9 µM

Cc1ccc(NC(=O)c2cc(S(=O)(=O)Nc3nc4ccccc4c(=O)[nH]3)c(SCc3ccccc3)cc2Cl)cc1
IC50 [1]: > 100 µM
IC50 [2]: 77 µM

O=C(Nc1ccc(Cl)cc1)c1cc(S(=O)(=O)Nc2nc3ccccc3c(=O)[nH]2)c(SCc2ccccc2)cc1Cl
IC50 [1]: > 100 µM
IC50 [2]: 52 µM

O=C(Nc1ccccc1)c1cc(S(=O)(=O)Nc2nc3ccccc3c(=O)[nH]2)c(SCc2ccccc2)cc1Cl
IC50 [1]: 73 µM
IC50 [2]: 36 µM

Cc1cc(S(=O)(=O)Nc2nc3ccccc3c(=O)[nH]2)c(SCc2ccccc2)cc1Cl
IC50 [1]: > 100 µM
IC50 [2]: 83 µM

Cc1cc(S(=O)(=O)Nc2nc3cscc3c(=O)[nH]2)c(SCc2ccccc2)cc1Cl
IC50 [1]: > 100 µM
IC50 [2]: 78 µM

Cc1cc(S(=O)(=O)Nc2nc3ccsc3c(=O)n2N)c(S)cc1Cl
IC50 [1]: 65 µM
IC50 [2]: 53 µM

Cc1cc(S(=O)(=O)Nc2nc3sc(C)c(C)c3c(=O)n2N)c(S)cc1Cl
IC50 [1]: 55 µM
IC50 [2]: 39 µM

Cc1cc(S(=O)(=O)Nc2nc3ccccc3c(=O)n2Cc2ccco2)c(S)cc1Cl
GI50 [10]: 15 µM
TGI [10]: 81.4 µM
GI50 [11]: 18.6 µM
TGI [11]: 70.6 µM
GI50 [8]: < 0.01 µM
TGI [8]: 88.8 µM
growth inhibitory concentration [19]: 16.1 µM
TGI [19]: 59.3 µM
GI50 [20]: 15.7 µM
TGI [20]: 51.9 µM
GI50 [22]: 19.5 µM
TGI [22]: 40.7 µM
IC50 [1]: 78 µM
IC50 [2]: 42 µM

Cc1cc(S(=O)(=O)Nc2nc3ccsc3c(=O)n2Cc2ccccc2)c(S)cc1Cl
GI50 [25]: 19.5 µM
TGI [25]: 48.8 µM
GI50 [5]: 19.5 µM
TGI [5]: 44.4 µM
GI50 [14]: 19.2 µM
TGI [14]: 37.7 µM
GI50 [15]: 19.8 µM
TGI [15]: 49.6 µM
GI50 [16]: 19.7 µM
TGI [16]: 46.6 µM
GI50 [18]: 12.5 µM
TGI [18]: 34.2 µM
GI50 [21]: 19.9 µM
TGI [21]: 48.2 µM
GI50 [23]: 19.9 µM
TGI [23]: 56.1 µM
GI50 [24]: 14.2 µM
TGI [24]: 49.3 µM
IC50 [1]: 53 µM
IC50 [2]: 29 µM
